Reference: publication PMC5839721 (The Journal of General Physiology, 2018)
Where two headings read alike, the source gives them in different places.

How the values were obtained:
[1] = molecular target: T1, human SERT (Homo sapiens, UniProt P31645); assay type: cell-based; details: for change of rate of peak current recovery with intracellular Na+ concentration: 0 to 140 mM intracellular Na+; for change of rate of peak current recovery with intracellular Na+ concentration / increase of rate of peak current recovery from 0 M to 140 mM intracellular Na+: extracellular Na+ 140 mM; for peak current recovery rate (monoexponential fit): fixed intracellular Na+ 140 mM, K+-free, Fig. 1 G; for kslow of peak current recovery (biexponential fit): after 30 µM substrate, ±SEM; for dependence of the recovery rates on extracellular Na+ concentration: intracellular Na+ 140 mM, extracellular Na+ 10-140 mM
T1 sequence (P31645 whole entry, the tested form may be a part): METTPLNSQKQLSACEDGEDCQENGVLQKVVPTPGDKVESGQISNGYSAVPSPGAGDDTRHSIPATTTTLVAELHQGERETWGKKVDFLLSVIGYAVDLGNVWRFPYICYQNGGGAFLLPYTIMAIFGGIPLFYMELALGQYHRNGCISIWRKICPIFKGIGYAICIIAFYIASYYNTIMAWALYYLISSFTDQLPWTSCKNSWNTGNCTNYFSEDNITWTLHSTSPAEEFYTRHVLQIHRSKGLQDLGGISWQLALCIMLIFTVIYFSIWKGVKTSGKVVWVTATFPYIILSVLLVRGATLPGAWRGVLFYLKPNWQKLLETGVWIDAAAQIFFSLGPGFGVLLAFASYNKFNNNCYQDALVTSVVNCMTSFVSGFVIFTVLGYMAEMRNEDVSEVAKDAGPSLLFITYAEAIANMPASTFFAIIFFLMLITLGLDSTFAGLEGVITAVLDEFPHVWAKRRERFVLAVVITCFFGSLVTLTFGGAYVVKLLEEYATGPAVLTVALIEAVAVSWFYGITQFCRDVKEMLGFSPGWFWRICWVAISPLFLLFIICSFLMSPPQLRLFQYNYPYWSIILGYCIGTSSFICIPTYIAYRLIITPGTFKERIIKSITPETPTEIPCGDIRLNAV
In short: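 GFP-tagged human SERT, tetracycline-inducible, in HEK293 cells seeded at low density 24 h before. Whole-cell voltage clamp with superfused pH 7.4 HEPES buffer. Na+ varied, osmolarity kept by NMDG chloride; intracellular Na+ 0–140 mM at 140 mM external. After 30 µM substrate, 10 µM 5-HT-evoked peak recovery fitted to mono- or biexponential rise; rates ±95% CI, kslow ±SEM; n = 4–7.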

[2] = molecular target: T1, human SERT; test: [3H]MPP+ release; assay type: cell-based; details: 3 µM releaser, 100 µM ouabain; for effect of monensin on efflux of [3H]MPP+: with vs without 10 µM monensin
In short: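 HEK293 cells with inducible GFP-tagged human SERT on poly-D-lysine coverslips (24 h) were preloaded with 0.1 µM [3H]MPP+ for 20 min at 37°C. Superfused with K+-free buffer containing 100 µM ouabain for 40 min, then 2-min fractions: three basal, four with 10 µM monensin or ethanol vehicle, five with 3 µM test compound, three with 1% SDS. Release given as percent [3H]MPP+ over time.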

Row | Structure (SMILES) | change of rate of peak current recovery with intracellular Na+ concentration [1] | peak current recovery rate (monoexponential fit) [1] [s⁻¹] | effect of monensin on efflux of [3H]MPP+ [2] | increase of rate of peak current recovery from 0 M to 140 mM intracellular Na+ [1] [fold] | dependence of the recovery rates on extracellular Na+ concentration [1] | other results
1 | CNC(C)Cc1ccc2ccccc2c1 (centres unmarked) [PAL-1046] | did not change with Na^+ concentration | – | – | – | – | –
2 | CC(N)Cc1ccc2ccccc2c1 (centres unmarked) [PAL-287] | did not change with Na^+ concentration | – | – | – | – | –
3 | CCN[C@@H](C)Cc1ccc2ccccc2c1 [PAL-1045] | decreased fourfold | 0.025 ± 0.001 | comparable in the absence and presence of monensin | – | – | dissociation rate from SERT ([1]; slow dissociation from the outward-facing conformation, high Na+): ~0.025 s⁻¹
4 | CC(N)Cc1ccc(Cl)cc1 (centres unmarked) [p-chloroamphetamine, para-chloroamphetamine] | – | – | significantly larger efflux | ~10 | did not detect any dependence | kslow of peak current recovery (biexponential fit) ([1]; 10 mM Na+e, 140 mM intracellular Na+): 0.35 ± 0.23 s⁻¹; kslow of peak current recovery (biexponential fit) ([1]; 70 mM Na+e, 140 mM intracellular Na+): 0.10 ± 0.12 s⁻¹; kslow of peak current recovery (biexponential fit) ([1]; 70 mM Na+i, 140 mM extracellular Na+): 0.50 ± 0.11 s⁻¹; kslow of peak current recovery (biexponential fit) ([1]; 140 mM Na+e, 140 mM intracellular Na+): 0.49 ± 0.15 s⁻¹; release of [3H]MPP+ ([2]; no monensin): substantially larger release of [^3H]MPP^+ than PAL-1045
5 | NCCc1c[nH]c2ccc(O)cc12 [5-HT, 5-hydroxy-tryptamine] | – | 4.012 ± 0.211 | – | ~6.7 | did not detect any dependence | –
